This is a sample that favours compounds with a hit; in the whole collection about 2.1% have one here.
CAL PDZ FP-1 – blocks peptide binding to human CAL PDZ domain | Q9HD26 | purified CAL PDZ, TMR-peptide fluorescence polarization, 1 h | inhibition, % at 20 µM | 330,000 compounds, 0.02% hits;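 active = highest replicate inhibition of at least 40%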;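 also: plate controls were DMSO neutral control wells for no effect and unlabeled competitor peptide control wells for full effect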
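Control set: unlabelled peptide and DMSO controls / Material: purified CerCALP PDZ construct / Timing: 1 h incubation at room temperature before polarization reading / Doses: 20 µM, one dose / Detection: fluorescence polarization (mP)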
CAL PDZ FP-2 – blocks peptide binding to the human CAL PDZ domain | Q9HD26 | purified CAL PDZ, TMR-peptide fluorescence polarization, 1 h | inhibition, % at 24.9 µM | 300,000 compounds, 0.92% hits | AID 602252;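 active = mean inhibition of at least 30% with at least half of replicates also reaching 30%; inconclusive = no clear call, values can overlap the other calls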;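 also: 0% = DMSO neutral control and 100% = excess unlabeled competitor peptide PRC23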
miR-122 sensor – blocks miR-122 activity in Huh7 sensor cells | Huh7 miR-122 Renilla luciferase sensor, 48 h; neutral wells = 0, positive control = 100 | activation (reporter increase), % at 12.5 µM | 340,000 compounds, 0.3% hits | AID 602342;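 active = mean replicate activation score at least 90 and every replicate individually at or above 90; inconclusive = only one of the two criteria met; inactive = neither criterion met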;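 also: higher luciferase means less miR-122 activity so hits act as miR-122 inhibitors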
SR-BI DiI inh – inhibitors of mouse SR-BI mediated HDL lipid uptake | Q61009 | ldlA[mSR-BI] CHO cells, DiI-HDL uptake fluorescence, 3 h | inhibition, % at 12.5 µM | 320,000 compounds, 0.96% hits;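 active = mean replicate inhibition of at least 70% and a set share of replicates each scoring 70 or more; inconclusive = meets just one of the two criteria; inactive = fails both criteria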;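 also: 0% = median of neutral control wells and 100% = median of positive control wells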
Target sequence (Q61009 whole entry, looked up): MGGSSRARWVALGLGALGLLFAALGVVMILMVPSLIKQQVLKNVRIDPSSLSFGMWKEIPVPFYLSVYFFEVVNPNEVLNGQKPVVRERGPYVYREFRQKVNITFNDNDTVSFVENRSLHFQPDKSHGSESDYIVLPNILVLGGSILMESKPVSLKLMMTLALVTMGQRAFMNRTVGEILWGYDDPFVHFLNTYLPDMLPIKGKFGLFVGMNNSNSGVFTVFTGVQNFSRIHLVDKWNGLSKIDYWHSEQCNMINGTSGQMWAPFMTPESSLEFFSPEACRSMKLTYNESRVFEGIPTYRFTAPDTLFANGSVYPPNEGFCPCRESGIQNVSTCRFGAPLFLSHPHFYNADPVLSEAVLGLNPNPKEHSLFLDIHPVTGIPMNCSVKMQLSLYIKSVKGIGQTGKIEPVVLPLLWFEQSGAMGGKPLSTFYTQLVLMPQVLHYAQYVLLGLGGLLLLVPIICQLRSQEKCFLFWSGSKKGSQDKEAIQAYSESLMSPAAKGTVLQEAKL
ARNT TACC3 PPI – disrupts binding between human ARNT and TACC3 | inhibition, % at 9.99 µM | 390,000 compounds, 0.66% hits | AlphaScreen His-ARNT PAS-B/GST-TACC3 binding, luminescence; TACC3 fragment carries E629A point mutation | Q9Y6A5;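 active = mean inhibition of replicates at least 50% and at least half of replicates each reaching 50%; inconclusive = half or more replicates reach 50% but mean below 50%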;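 also: 0% = complete ARNT plus TACC3 wells and 100% = ARNT alone without TACC3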
SR-BI DiI-HDL act – SR-BI HDL lipid transfer activation; CHO ldlA[mSR-BI] cells, DiI-HDL uptake fluorescence, 3 h; 100 = double the neutral-control signal; activation, % at 12.5 µM; 320,000 compounds, 0.096% hits;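 active = mean replicate activation of at least 60% and every replicate at or above 60%; inconclusive = mean or all-replicate condition met, but not both; inactive = mean below 60% and not all replicates reaching 60%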;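 also: 0% = median plate neutral-control signal and 100% = twice that signal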
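Test system: SR-BI-overexpressing, LDLR-lacking CHO cells; Medium: Ham's F12 with 0.5% BSA, HEPES 25 mM, pH 7.4; Schedule: 3 h, 37 °C; Technique: bottom-read fluorescence, 550/595 nm.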
DiI quench – quenches DiI-HDL fluorescence, an SR-BI assay artifact; shares compounds with SR-BI DiI inh; cell-free DiI-HDL fluorescence quenching, 30 min; AC50, µM (highest dose often 35 µM), inactives show top-dose activity change, negative = quenching; 470 compounds, 20% hits; AID 540326;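 active = quenching, a falling signal, with AC50 below a set limit tied to the top valid dose, actives reach about 32 µM in these data; inconclusive = no clear call, values can overlap the other calls; inactive = rising signal, and the rest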
* = called active by the depositor; ? = inconclusive; . = no result given; [ ] = remark or other dose.

SMILES	CAL PDZ FP-1	CAL PDZ FP-2	miR-122 sensor	SR-BI DiI inh	ARNT TACC3 PPI	SR-BI DiI-HDL act	DiI quench
CC(=O)Nc1ccc(C(=O)Nc2nc(-c3ccccn3)cs2)cc1	-2.1	.	.	47.5	.	-47.5	.
CCCCCCC(=O)Nc1nc(C)c(-c2csc(Nc3ccc(Cl)cc3)n2)s1	-0.5	0.2	.	119.9*	-7.3	-119.9	1.09µM*
Cc1ccc(-c2ccc(SCC(=O)c3ccccc3)nn2)cc1	-1.7	-0.8	4.6	21.5	-1.9	-21.5	.
Cc1cccc(Nc2ccccc2C(=O)OCC(=O)N(C)C2CCS(=O)(=O)C2)c1C (stereo not drawn)	0.0	18.3	-1.6	73.2*	-0.9	-73.2	2.3%
CO[C@@H]1CN(C)C(=O)c2ccc(NC(C)=O)cc2OC[C@H](C)N(C(=O)C2CC2)C[C@@H]1C	.	.	.	.	7.3	.	.
CC(C)(C)NC(=O)N1CCN(c2ncccc2C(F)(F)F)CC1	-1.1	.	.	88.5*	1.7	-88.5	-4.1%
O=C(Nc1nc(-c2ccccn2)cs1)c1ccc(-c2ccccc2F)o1	-2.4	2.5	32.9	3.9	43.5	-3.9	-13.8%
CCc1cc2cc3c(cc2nc1SCC(=O)OC(C)C)OCO3	.	-4.3	.	77.3*	-1.7	-77.3	3.5%
O=[N+]([O-])c1ccccc1N=Nc1ccc(O)cc1O	.	.	0.1	.	.	.	.
Cc1ccc(NC(=O)Cn2c(=O)c(C)nc3ccccc32)cc1	-0.3	-1.8	.	-10.5	-3.3	10.5	.
COc1ccc(S(=O)(=O)N(C)C[C@@H]2Oc3ccc(NS(C)(=O)=O)cc3CC(=O)N([C@H](C)CO)C[C@H]2C)cc1	.	.	18.2[16.7 µM]	.	-5.7	.	.
C[C@@H]1COC(=O)[C@H](NC(=O)OCC2c3ccccc3-c3ccccc32)C/C=C\C[C@@H](CC(=O)N[C@H](CO)Cc2ccccc2)C(=O)N1	0.2	1.4	1.8	80.6*	10.1	-80.6	-9.0%
CC(=O)Nc1ccc2c(c1)C(=O)c1ccccc1C2=O	-0.9	-1.8	3.5	26.0	2.1	-26.0	.
COc1ccc(NS(=O)(=O)c2cc(NC(=O)c3cccs3)ccc2N2CCOCC2)cc1	-2.7	0.1	45.9	.	-2.0	.	.
Cc1ccc(NC(=O)c2cc(-c3ccco3)nc3ccccc23)cc1S(=O)(=O)N1CCOCC1	-2.0	-2.6	-1.1	102.1*	-7.9	-102.1	-0.1%
Cc1ccccc1-c1ccc([C@@H]2[C@H]3CN(S(C)(=O)=O)CCCCN3[C@H]2CO)cc1	.	.	18.5[16.7 µM]	.	-6.0	.	.
Cc1ccc2nc3c(c(C(=O)OCC(=O)N(C)C4CCS(=O)(=O)C4)c2c1)CCCC3 (stereo not drawn)	-0.5	-6.1	.	73.8*	1.0	-73.8	-1.2%
CCOc1cc(N2CCOCC2)c(OCC)cc1NC(=O)c1cc(-c2ccco2)nc2ccccc12	-1.9	-4.2	0.7	78.7*	3.7	-78.7	23.6µM*
COc1cc(/C=C2/C(=O)N(c3ccc(Br)cc3)N=C2C)cc(OC)c1OC	0.4	-2.7	-1.7	6.1	10.5	-6.1	.
COc1ccc(Cl)cc1NC(=O)c1ccco1	-1.6	-1.8	4.9	5.5	2.1	-5.5	.
COc1cccc(NC(=O)N2C[C@@H](O)COC[C@H]3O[C@H](CC(=O)NCCCN4CCOCC4)CC[C@@H]32)c1	.	.	-5.1[16.7 µM]	.	14.0	.	.
Cc1ccc(C(=O)COc2cc(O)c3c(=O)cc(-c4ccccc4)oc3c2)cc1	-1.1	-0.1	-3.4	78.3*	.	-78.3	-3.8%
COc1cccc(Oc2coc3cc(OC(=O)N4CCOCC4)ccc3c2=O)c1	-1.0	0.2	.	-0.2	1.2	0.2	.
Cc1c(Cl)cccc1S(=O)(=O)N1CCC(C(=O)NNC(=O)C2CC2)CC1	-2.2	-3.6	.	44.6	-6.1	-44.6	-0.7%
CC1CCCCC1NC(=O)c1nn(C)c2c1CS(=O)(=O)c1ccccc1-2 (stereo not drawn)	-2.1	-1.0	4.5	77.7*	-3.7	-77.7	0.8%
SMILES	CAL PDZ FP-1	CAL PDZ FP-2	miR-122 sensor	SR-BI DiI inh	ARNT TACC3 PPI	SR-BI DiI-HDL act	DiI quench
COc1cccc(/C=N/NC(=S)NC2CC3CC2C2C=CCC32)c1O (stereo not drawn)	0.3	.	-4.7	50.8	0.2	-50.8	.
O=C(NCN1C(=O)C2C3C=CC(C3)C2C1=O)OC1CCCCC1 (stereo not drawn)	-0.2	-0.7	-0.1	82.6*	-6.1	-82.6	-2.7%
Cc1ccc(S(=O)(=O)N2CCC(C(=O)NNC(=O)c3cccnc3)CC2)cc1	-2.5	-2.5	.	-4.5	-16.2	4.5	-0.7%
N#CCCN(C(=O)COC(=O)CCc1c[nH]c2ccccc12)c1ccccc1	-0.7	.	-2.6	0.7	3.7	-0.7	-9.5%
COc1cccc(-c2cn(CC[C@H]3CC[C@H](NC(C)=O)[C@@H](CO)O3)nn2)c1	.	.	.	.	-9.7	.	.
Cc1ccc2oc(-c3cccc(NC(=O)c4cc(-n5cnnc5)ccc4Cl)c3)nc2c1	0.4	8.1	5.4	76.0*	-3.4	-76.0	15.2%
O=C(Nc1nc2ccsc2c(=O)s1)c1ccco1	.	.	-10.9	.	.	.	.
O=C(COC(=O)/C=C/c1ccc(Cl)c(Cl)c1)NC1CCCC1	-0.4	-7.0	-7.5	-10.2	-3.9	10.2	.
c1ccc(CCNc2nc(-c3ccncc3)nc3ccccc23)cc1	-7.6	-4.5	45.8	?	-0.7	-72.5	2.5%
C[C@H]1CN([C@@H](C)CO)C(=O)c2cc(NS(=O)(=O)c3ccc(Cl)cc3)ccc2O[C@@H]1CN(C)Cc1ccc(C(F)(F)F)cc1	.	.	-4.4[16.7 µM]	.	.	.	.
O=C(Nc1ccccc1F)C1CCN(C(=O)Cc2ccccc2)CC1	-2.1	0.0	2.0	11.1	-6.5	-11.1	.
O=C([C@H]1[C@H](CO)[C@H]2Cn3c(ccc(-c4ccncc4)c3=O)[C@H]2N1CCC(F)(F)F)N1CCCCC1	.	.	-3.2[16.7 µM]	.	7.8	.	.
COC(=O)c1cnc(Oc2ccc(NC(=O)NC(=O)c3c(OC)cccc3OC)cc2)cc1C(F)(F)F	-0.6	-0.2	58.6	?	-10.4	-70.6	1.4%
CCN(C(=O)COC(=O)c1c(C)c(-c2ccccc2)nc2ccccc12)C1CCS(=O)(=O)C1 (stereo not drawn)	-0.6	-1.6	22.5	75.5*	4.2	-75.5	-0.8%
